Results from ChEMBL document CHEMBL4433203, “Design, synthesis, and evaluation of isoflavone analogs as multifunctional agents for the treatment of Alzheimer's disease” (Eur J Med Chem, 2019).
Calls of active or inactive are those of the source. The calls are words filed in the database; no cut-off is given here.

Experiments:
Histamine H3 receptor [1] = target: T1, Histamine H3 receptor (Homo sapiens, UniProt Q9Y5N1); test: Inhibition of human H3R expressed in methylhistamine-induced human H3-bla U2OS cells incubated for 30 mins by beta-lactamase complementation technology; type: cell-based
T1 sequence (Q9Y5N1 whole entry, the tested form may be a part): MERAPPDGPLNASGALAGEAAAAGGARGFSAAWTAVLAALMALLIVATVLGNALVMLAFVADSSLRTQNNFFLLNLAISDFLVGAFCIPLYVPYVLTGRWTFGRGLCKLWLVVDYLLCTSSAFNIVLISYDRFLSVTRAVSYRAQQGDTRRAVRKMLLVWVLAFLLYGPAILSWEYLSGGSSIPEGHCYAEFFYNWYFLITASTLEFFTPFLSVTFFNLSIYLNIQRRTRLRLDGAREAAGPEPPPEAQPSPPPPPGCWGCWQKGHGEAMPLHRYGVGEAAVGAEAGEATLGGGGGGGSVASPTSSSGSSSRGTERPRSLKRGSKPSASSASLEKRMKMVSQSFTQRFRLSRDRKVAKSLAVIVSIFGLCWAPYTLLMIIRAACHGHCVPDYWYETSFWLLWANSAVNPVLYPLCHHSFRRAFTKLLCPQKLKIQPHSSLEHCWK
Method in brief: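 H3-bla U2OS cells co-express human H3R-Gal4-VP16 (TEV site) and β-arrestin/TEV protease with a UAS-β-lactamase reporter. IC50 came from log concentration-inhibition curves. Triplicates, three independent experiments.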

Acetylcholinesterase = target: T2, Acetylcholinesterase (Mus musculus, UniProt P21836); test: Inhibition of mouse brain AChE using acetylthiocholine iodide as substrate measured after 30 mins by Ellman's method
T2 sequence (P21836 whole entry): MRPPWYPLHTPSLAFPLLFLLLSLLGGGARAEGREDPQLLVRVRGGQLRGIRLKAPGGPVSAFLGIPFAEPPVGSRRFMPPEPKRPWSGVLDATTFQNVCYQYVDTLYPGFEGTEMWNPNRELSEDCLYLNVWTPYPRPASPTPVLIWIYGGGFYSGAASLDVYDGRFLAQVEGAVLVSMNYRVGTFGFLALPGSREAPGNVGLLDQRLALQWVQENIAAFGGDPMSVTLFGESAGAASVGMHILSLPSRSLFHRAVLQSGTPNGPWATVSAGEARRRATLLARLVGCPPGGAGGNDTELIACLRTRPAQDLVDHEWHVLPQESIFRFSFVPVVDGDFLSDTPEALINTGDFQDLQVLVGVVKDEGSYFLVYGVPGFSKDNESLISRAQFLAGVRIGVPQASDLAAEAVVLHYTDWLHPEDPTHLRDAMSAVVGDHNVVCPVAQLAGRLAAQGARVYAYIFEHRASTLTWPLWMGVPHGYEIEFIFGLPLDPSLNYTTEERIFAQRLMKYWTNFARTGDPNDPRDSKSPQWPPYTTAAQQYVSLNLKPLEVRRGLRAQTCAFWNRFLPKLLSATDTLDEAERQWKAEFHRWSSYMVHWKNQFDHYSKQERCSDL

[2] = Antioxidant activity assessed as AAPH radical scavenging activity preincubated for 15 mins with fluorescein before AAPH addition and recorded every 2 mins for 160 mins by ORAC-FL assay; type: functional
Method in brief: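 ORAC-FL assay in 75 mM PBS, pH 7.4. Compound was preincubated with fluorescein (20 nM final) for 15 min at 37 °C, then AAPH (18 mM final) was added. Fluorescence (ex 460/em 520 nm) was read every 2 min for 160 min. Net area under the decay curve, blank-normalized, is expressed as µM Trolox equivalents per µM compound. Duplicates, ≥3 independent assays.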

Histamine H3 receptor [3] = target: T1, Histamine H3 receptor; test: Inhibition of human H3R expressed in methylhistamine-induced human H3-bla U2OS cells at 10 uM incubated for 30 mins by beta-lactamase complementation technology relative to control; type: cell-based
Cholinesterase = Cholinesterase (Mus musculus, UniProt Q03311); test: Inhibition of mouse plasma BuChE using S-butyrylacetylthiocholine iodide as substrate measured after 30 mins by Ellman's method relative to control
Cholinesterase, sequence (Q03311 whole entry): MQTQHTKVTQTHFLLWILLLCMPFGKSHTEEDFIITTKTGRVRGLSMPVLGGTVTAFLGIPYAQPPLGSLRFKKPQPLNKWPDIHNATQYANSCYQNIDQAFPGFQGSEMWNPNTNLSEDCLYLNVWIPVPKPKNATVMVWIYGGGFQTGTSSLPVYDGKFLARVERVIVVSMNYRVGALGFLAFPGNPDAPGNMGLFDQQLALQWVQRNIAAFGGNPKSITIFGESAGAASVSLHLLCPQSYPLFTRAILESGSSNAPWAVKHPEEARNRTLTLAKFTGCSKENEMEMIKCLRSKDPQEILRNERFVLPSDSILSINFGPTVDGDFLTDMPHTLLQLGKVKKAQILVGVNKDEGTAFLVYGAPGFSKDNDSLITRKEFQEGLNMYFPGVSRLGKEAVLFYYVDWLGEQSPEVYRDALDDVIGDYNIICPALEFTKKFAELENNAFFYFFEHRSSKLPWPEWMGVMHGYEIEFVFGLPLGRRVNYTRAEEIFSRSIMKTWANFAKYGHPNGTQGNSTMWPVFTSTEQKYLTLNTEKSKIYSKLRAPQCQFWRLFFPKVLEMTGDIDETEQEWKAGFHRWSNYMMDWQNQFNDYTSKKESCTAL

[4] = target: T3, Acetylcholinesterase (Mus musculus) (UniProt P21836); conditions: at 10 µM
T3 sequence (whole entry): T2 sequence (P21836 whole entry)

[5] = Cytotoxicity in human SH-SY5Y cells assessed as reduction in cell viability after 72 hrs incubation by MTT assay
SH-SY5Y = test: Neuroprotective activity against copper-induced cytotoxicity in human SH-SY5Y cells expressing APP Swedish mutant assessed as increase in cell viability at 10 uM pre-incubated for 2 hrs followed by copper addition and measured after 24 hrs by MTT assay; type: functional, cell-based
BV-2 [6] = test: Antiinflammatory activity in mouse BV2 cells assessed as reduction in LPS-induced IL-6 production at 10 uM pretreated for 1 hr followed by LPS challenge and measured after 24 hrs by ELISA assay; type: functional, cell-based
BV-2 [7] = test: Antiinflammatory activity in mouse BV2 cells assessed as reduction in LPS-induced TNF-alpha production at 10 uM pretreated for 1 hr followed by LPS challenge and measured after 24 hrs by ELISA assay; type: functional, cell-based

Row | Compound | IC50 (Histamine H3 receptor [1]; read-out: IC50) [µM] | IC50 (Acetylcholinesterase; read-out: IC50) [µM] | Activity [2] [equiv/µM] | inhibition (Histamine H3 receptor [3]) [%] | IC50 (Cholinesterase; read-out: IC50) [µM] | inhibition [4] [%] | further results
1 | CCN(C)CCCOc1ccc2c(=O)c(-c3ccc(OC)cc3)coc2c1 | 0.52 | 22.6 | 0.12 | – | – | – | –
2 | CCN(C)CCCCOc1ccc2c(=O)c(-c3ccc(OC)cc3)coc2c1 | 0.43 | 9.47 | 0.11 | – | – | – | –
3 | O=c1c(-c2ccc(OCCN3CCCCC3)cc2)coc2cc(OCCN3CCCCC3)ccc12 | 1.94 | 0.35 | 0.14 | 71.5 | 2.92 | 82.8 | –
4 | COc1ccc(-c2coc3cc(OCCNC(=O)OC(C)(C)C)ccc3c2=O)cc1 | – | – | 0.05 | – | – | -0.17 | IC50 (Histamine H3 receptor [1]; u2os): Not Active; IC50 (Acetylcholinesterase): Not Active; IC50 (Cholinesterase): Not Active
5 | COc1ccc(-c2coc3cc(OCCN)ccc3c2=O)cc1.Cl | – | > 50 | 0.08 | -6.69 | – | 16.9 | IC50 (Histamine H3 receptor [1]; u2os): Not Active; IC50 (Cholinesterase): Not Active
6 | COc1ccc(-c2coc3cc(OCCCCN4CCCCC4)ccc3c2=O)cc1 | 0.73 | 3.98 | 0.07 | – | 8.83 | – | –
7 | S=C(NC1CCCCC1)N1CCC(c2cnc[nH]2)CC1 [THIOPERAMIDE] | – | – | – | 71.1 | – | – | CC50 at 72 h ([5]; SH-SY5Y cells): 85.8 µM
8 | COc1ccc(-c2coc3cc(OCCNc4c5c(nc6ccccc46)CCCC5)ccc3c2=O)cc1 | > 10 | 0.96 | 0.01 | 60.5 | 0.38 | 85.8 | –
9 | COc1ccc(-c2coc3cc(OCCOCCN4CCCCC4)ccc3c2=O)cc1 | > 50 | > 50 | 0.01 | 30.3 | > 50 | 35 | –
10 | O=c1c(-c2ccc(O)cc2)coc2cc(OCCCCN3CCCCC3)ccc12 | > 50 | 26.8 | 0.88 | 6.88 | 24.8 | 63.4 | –
11 | COc1ccc(-c2coc3cc(OCCNC4CCCCC4)ccc3c2=O)cc1 | > 50 | 5 | 0.01 | 41 | 21.6 | 73.7 | –
12 | CCN(C)C(=O)Oc1cccc([C@H](C)N(C)C)c1 [RIVASTIGMINE] | – | – | – | – | – | – | CC50 at 72 h ([5]; SH-SY5Y cells): 67.8 µM
13 | O=c1c(-c2ccc(OCCN3CCCCC3)cc2)coc2cc(OCCN3CCCC3)ccc12 | 2.07 | 0.71 | 0.14 | – | 4.55 | – | –
14 | COc1cc2c(cc1OC)C(=O)C(CC1CCN(Cc3ccccc3)CC1)C2 (stereo not given) [DONEPEZIL] | – | – | – | – | – | – | CC50 at 72 h ([5]; sh-sy5y): 25.1 µM; Activity (SH-SY5Y): inactive; Activity (BV-2 [6]): inactive; Activity (BV-2 [7]): inactive
15 | O=c1c(-c2ccc(OCCN3CCCCC3)cc2)coc2cc(OCCCCN3CCCCC3)ccc12 | 0.41 | 0.2 | 0.11 | 72.4 | 2.49 | 85.1 | –
16 | COc1ccc(-c2coc3cc(OCCN4C(=O)c5ccccc5C4=O)ccc3c2=O)cc1 | – | > 50 | 0.01 | – | – | 11.2 | IC50 (Histamine H3 receptor [1]; u2os): Not Active; IC50 (Cholinesterase): Not Active
17 | Cc1c(C)c2c(c(C)c1O)CCC(C)(C(=O)O)O2 (stereo not given) | – | – | 1 | – | – | – | –
18 | COc1ccc(-c2coc3cc(OCCNC4CCCC4)ccc3c2=O)cc1 | > 50 | 4.5 | 0.01 | 47.1 | 5.98 | 78.5 | –
